Test [1] concerns PBMC. The experiment in a line: Immunomodulatory activity in human PBMCs assessed as increase in PMA/ionomycin-induced IL10 release at 0.2 to 200 uM incubated for 18 hrs by multiplexed cytokine assay. In kind it is functional, cell-based. The method, boiled down:
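Human PBMC stimulated with PMA 3.33 ng/mL and ionomycin 500 nM plus compound at 0.2, 2, 20 or 200 μM for 18 h. Supernatant cytokines quantified by cytometric bead array. Compared with PMA/ionomycin-only cells; two independent experiments in duplicate, two donors, mean ± SD.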

Test [2] concerns PBMC. Briefly: Immunomodulatory activity in human PBMCs assessed as reduction in PMA/ionomycin-induced TNFalpha release at 20 uM incubated for 18 hrs by multiplexed cytokine assay. Format: functional, cell-based. The method, boiled down:
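Ficoll-isolated human PBMC, 1 × 10^6 cells per well, treated with 20 μM compound (DMSO ≤0.1%) plus PMA 3.33 ng/mL and ionomycin 500 nM for 18 h at 37 °C, 5% CO2. Cell-free supernatant cytokines measured by CBA human inflammatory kit on a flow cytometer against recombinant standards. Reported as % of PMA/ionomycin-only release; duplicates, three experiments, three donors.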

Activity calls are given as the source filed them. The rule behind the calls is not given here.

`CCOC(=O)CC[C@@H](NC(=O)[C@H](C)NC(=O)CNC(=O)c1cc2ccccc2[nH]1)C(=O)OCC`: in test [1], the outcome was inactive. Regarding `CCCCOC(=O)[C@@H](CCC(N)=O)NC(=O)[C@H](C)NC(=O)[C@@H](C)O[C@H]1[C@H](O)[C@@H](CO)OC(O)[C@@H]1NC(C)=O` (stereo partly drawn) [MURABUTIDE], the result in test [1] was inactive. Regarding `CCOC(=O)CC[C@@H](NC(=O)[C@H](C)NC(=O)CNC(=O)c1cc2ccccc2[nH]1)C(N)=O`, in test [2], the result was Active.

(Values after ChEMBL document CHEMBL2163344, “Immunomodulatory properties of novel nucleotide oligomerization domain 2 (nod2) agonistic desmuramyldipeptides” (J Med Chem, 2012).)
